Type in all cases: functional
Assay [1] can be described thus: The in vitro binding constant in presence of K+ was reported. In short, it runs like this: (§1)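 Fluorescence titration in pH 7.0 buffer series (50 mM MOPS, pH set with tetramethylammonium hydroxide) containing 0–1000 mM of the monovalent cation (Li+, Na+, K+ or Rb+) at 20 °C. Kd (mM) was taken from the intensity change with cation concentration, alongside the response S = I[bound]/I[free].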

Assay [2] is described as follows: The in vitro binding constant in presence of Li+ was reported. In short, it runs like this: as §1
Assay [3] can be described thus: The in vitro binding constant in presence of Rb+ was reported. In short, it runs like this: as §1

These results are taken from ChEMBL document CHEMBL1143502, “Fluorescent metal ion indicators based on benzoannelated crown systems: a green fluorescent indicator for intracellular sodium ions” (Bioorg Med Chem Lett, 2005).

`COC(=O)CN1CCOCCOCCOc2cc(-c3c4cc(F)c(=O)cc-4oc4cc(O)c(F)cc34)ccc21`: the Kd (as a rule, a measure of binding affinity in units of concentration) amounted to 978 mM in assay [1], 438 mM in assay [2] and 376 mM in assay [3].

Regarding `COC(=O)CN1CCOCCOCCOCCOc2cc(NC(=O)c3ccc(-c4c5cc(F)c(=O)cc-5oc5cc(O)c(F)cc45)c(C(=O)O)c3)ccc21`, the Kd in assay [1] amounted to 144 mM; in assay [2] it was 65 mM; in assay [3], 157 mM.

Turning to `COC(=O)CN1CCOCCOCCOCCOCCOc2cc(-c3c4cc(F)c(=O)cc-4oc4cc(O)c(F)cc34)ccc21`, the Kd in assay [1] was 11 mM; in assay [3] it was 25 mM.

`COC(=O)CN1CCOCCOCCOCCOc2cc(-c3c4cc(F)c(=O)cc-4oc4cc(O)c(F)cc34)ccc21`: the Kd in assay [1] was found to be 291 mM; in assay [2], 142 mM; in assay [3], 319 mM.

Consider `COC(=O)CN1CCOCCOCCOCCOc2cc(C3=C4C(C)=CC(C)=[N+]4[B-](F)(F)n4c(C)cc(C)c43)ccc21`, for which, in assay [1], the Kd came to 170 mM.

In the case of `COCCN1CCOCCOCCOCCOc2cc(-c3c4cc(F)c(=O)cc-4oc4cc(O)c(F)cc34)ccc21`, in assay [1], the Kd was 269 mM.

In the case of `COC(=O)CN1CCOCCOCCOCCOc2cc(-c3c4ccc(=[N+](C)C)cc-4oc4cc(N(C)C)ccc34)ccc21`, the Kd in assay [1] was determined as 254 mM.
